Data published in ChEMBL document CHEMBL1151735, “Further studies with the 2-amino-1,3-thiazol-4(5H)-one class of 11beta-hydroxysteroid dehydrogenase type 1 inhibitors: reducing pregnane X receptor activity and exploring activity in a monkey pharmacodynamic model” (J Med Chem, 2008).

Experiments:
[1] = biological target: T1, 11-beta-hydroxysteroid dehydrogenase 1 (Homo sapiens, UniProt P28845); experiment: Inhibition of human 11beta-HSD1 expressed in CHO cells assessed as conversion of cortisone to cortisol by ELISA; assay type: cell-based
T1 sequence (P28845 whole entry): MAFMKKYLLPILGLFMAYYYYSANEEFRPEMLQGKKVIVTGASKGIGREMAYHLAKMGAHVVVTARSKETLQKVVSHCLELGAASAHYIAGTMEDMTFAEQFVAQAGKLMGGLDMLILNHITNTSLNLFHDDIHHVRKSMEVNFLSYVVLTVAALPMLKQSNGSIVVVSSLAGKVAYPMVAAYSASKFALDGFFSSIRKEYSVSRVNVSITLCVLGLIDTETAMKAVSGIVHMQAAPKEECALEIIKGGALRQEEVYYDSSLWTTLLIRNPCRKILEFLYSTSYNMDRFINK

[2] = biological target: T2, 11-beta-hydroxysteroid dehydrogenase type 2 (Homo sapiens, UniProt P80365); experiment: Inhibition of human 11beta-HSD2 expressed in CHO cells using [3H]cortisol by scintillation proximity assay; assay type: cell-based
T2 sequence (P80365 whole entry): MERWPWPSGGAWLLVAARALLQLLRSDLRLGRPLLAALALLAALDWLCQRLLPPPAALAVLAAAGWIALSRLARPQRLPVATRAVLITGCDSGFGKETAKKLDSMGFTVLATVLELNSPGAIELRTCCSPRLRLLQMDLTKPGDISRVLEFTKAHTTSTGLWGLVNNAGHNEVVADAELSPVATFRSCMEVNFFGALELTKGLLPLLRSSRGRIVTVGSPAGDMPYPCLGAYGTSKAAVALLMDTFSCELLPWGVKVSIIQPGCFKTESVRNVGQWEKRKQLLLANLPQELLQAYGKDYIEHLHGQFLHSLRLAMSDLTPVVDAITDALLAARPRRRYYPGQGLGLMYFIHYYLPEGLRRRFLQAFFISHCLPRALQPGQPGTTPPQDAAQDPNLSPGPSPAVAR
Outline: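 Human 11β-HSD2 from CHO cells with [3H]cortisol 3 nM and NAD+ 300 µM, in 0.1 M sodium phosphate pH 7.6. 1 h at room temperature, then stopped with 18β-glycyrrhetinic acid. Anticortisol antibody and antimouse SPA beads added for 30 min; radiometric read-out.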

[3] = biological target: T3, Nuclear receptor subfamily 1 group I member 2 (Homo sapiens, UniProt O75469); experiment: Transactivation of human PXR transfected in HEK cells at 20 uM by luciferase reporter gene assay relative to 12.5 uM rifampin; assay type: cell-based; conditions: hek293, 20 µM
T3 sequence (O75469 whole entry): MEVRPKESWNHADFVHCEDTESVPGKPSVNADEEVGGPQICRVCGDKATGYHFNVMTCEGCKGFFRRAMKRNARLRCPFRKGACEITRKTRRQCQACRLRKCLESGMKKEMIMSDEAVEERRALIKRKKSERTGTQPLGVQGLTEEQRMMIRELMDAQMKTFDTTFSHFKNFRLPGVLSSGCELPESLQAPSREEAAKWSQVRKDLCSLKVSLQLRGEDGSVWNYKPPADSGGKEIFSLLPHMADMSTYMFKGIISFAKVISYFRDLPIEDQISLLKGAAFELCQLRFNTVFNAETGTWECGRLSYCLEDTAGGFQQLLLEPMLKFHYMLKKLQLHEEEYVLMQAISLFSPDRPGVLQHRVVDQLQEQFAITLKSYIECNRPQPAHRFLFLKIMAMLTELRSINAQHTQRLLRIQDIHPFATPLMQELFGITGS
Outline: (§1)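 HEK cells transfected with human PXR fused to a firefly luciferase reporter. Luciferase activity is expressed as percent of the 12.5 µM rifampin response. Run in triplicate; SEM reported.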

[4] = biological target: T1, 11-beta-hydroxysteroid dehydrogenase 1; experiment: Inhibition of human recombinant 11beta-HSD1 expressed in Escherichia coli using [3H]cortisone by scintillation proximity assay
[5] = biological target: T4, PXR (nuclear receptor subfamily 1 group I member 2) (Homo sapiens, UniProt O75469); experiment: Transactivation of human PXR transfected in HEK cells at 2 uM by luciferase reporter gene assay relative to 12.5 uM rifampin; assay type: cell-based; conditions: HEK293 cells transfected with human PXR, read-out: Activity; outline: as §1
T4 sequence (O75469 whole entry): T3 sequence (O75469 whole entry)

[6] = biological target: T5, Cytochrome P450 3A4 (Homo sapiens, UniProt P08684); experiment: Induction of CYP3A4 activity in cryopreserved human hepatocytes from male DJV donars with no adverse medical history or substance or alcohol abuse at 20 uM relative to 20 uM rifampin
T5 sequence (P08684 whole entry): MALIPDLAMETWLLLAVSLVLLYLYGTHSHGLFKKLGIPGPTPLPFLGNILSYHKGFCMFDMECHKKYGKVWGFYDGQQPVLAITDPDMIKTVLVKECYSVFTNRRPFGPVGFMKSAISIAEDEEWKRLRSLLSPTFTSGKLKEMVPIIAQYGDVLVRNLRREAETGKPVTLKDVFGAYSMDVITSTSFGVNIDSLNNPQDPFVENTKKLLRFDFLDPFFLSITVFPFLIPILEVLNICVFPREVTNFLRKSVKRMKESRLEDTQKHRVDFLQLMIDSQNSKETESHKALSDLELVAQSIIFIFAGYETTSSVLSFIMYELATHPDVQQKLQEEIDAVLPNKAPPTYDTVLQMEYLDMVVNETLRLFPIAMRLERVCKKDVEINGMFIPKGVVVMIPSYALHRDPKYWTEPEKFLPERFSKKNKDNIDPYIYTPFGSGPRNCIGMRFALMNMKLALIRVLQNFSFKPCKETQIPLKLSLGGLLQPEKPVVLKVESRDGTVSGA

[7] = biological target: T5, Cytochrome P450 3A4; experiment: Induction of CYP3A4 activity in cryopreserved human hepatocytes from female NPV donars with history of tobacco and substance usage at 20 uM relative to 20 uM rifampin
[8] = test system: Hepatocyte; experiment: Induction of CYP3A4 in cryopreserved human hepatocytes from female NPV donars with history of tobacco and substance usage assessed as mRNA expression at 20 uM relative to 20 uM rifampin; assay type: functional
[9] = test system: Hepatocyte; experiment: Induction of CYP3A4 in cryopreserved human hepatocytes from male DJV donars with no adverse medical history or substance or alcohol abuse assessed as mRNA expression at 20 uM relative to 20 uM rifampin; assay type: functional

Compound	IC50 [1]	IC50 [2]	Activity [3]	Ki [4]	further results
C[C@H](NC1=NC(=O)C(C)(C(C)(C)O)S1)c1ccccc1C(F)(F)F (stereo partly drawn)	43 nM	> 10000 nM	43%	25 nM	–
C[C@H](NC1=NC(=O)C(C)(C2(O)CCCC2)S1)c1ccc(F)cc1 (stereo partly drawn)	11 nM	> 10000 nM	61%	25 nM	–
C[C@H](NC1=NC(=O)C(C)(c2ccc(CO)cc2)S1)c1ccc(F)cc1 (stereo partly drawn)	–	–	25%	–	activity at 2 µM [5]: 2.3%
C[C@H](NC1=NC(=O)[C@@](C)(C(F)(F)F)S1)c1ccccc1F	–	–	45%	–	Activity [6]: 64%; Activity [7]: 56%; Activity [8]: 67%; Activity [9]: 110%
C[C@H](NC1=NC(=O)C(C)(c2ccc(C(=O)N3CCCC3)cc2)S1)c1ccc(F)cc1 (stereo partly drawn)	–	–	35%	–	activity at 2 µM [5]: 4.1%

Further lines, with some results ahead:

IC50 [1]	IC50 [2]	Activity [3]	Ki [4]	Compound	further results
51 nM	> 10000 nM	10%	65 nM	C[C@H](NC1=NC(=O)C(C)(C(C)(C)O)S1)c1ccc(F)cc1 (stereo partly drawn)	–
–	–	68%	–	C[C@H](NC1=NC(=O)C(C)(C(C)(C)O)S1)c1ccccc1 (stereo partly drawn)	–
300 nM	–	–	210 nM	C[C@H](NC1=NC(=O)[C@@](C)(C(C)(C)O)S1)c1ccc(F)cc1	–
70 nM	> 10000 nM	19%	34 nM	C[C@H](NC1=NC(=O)C(C)(C(C)(C)O)S1)c1ccccc1F (stereo partly drawn)	–
